The test system of assay [1] is HMLE_sh_eGFP viability, CellTiter-Glo luminescence, 72 h. The experiment in a line: cytotoxicity in control HMLE_sh_eGFP cells, dose response, counter-screen for breast cancer stem cell project, cell-based, luminescence, dry powder, set 3 (AID 493196). In short, it runs like this:
(§1)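 Medium: serum-free CSC screening medium / System: HMLE_sh_eGFP counterscreen cell line / Technique: CellTiter-Glo luminescence / Control set: DMSO neutral, puromycin 160 µM positive / Times: ≥4 h attachment, ~70–74 h exposure, 37 °C, 5% CO2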
In general terms: The purpose of a counterscreen is to sort out artefacts and off-target activity.

Experiment in assay [2]: as above
Particulars: HMLE_sh_eGFP viability, CellTiter-Glo luminescence, 72 h; at 19.5 µM (top of the series). The method in brief:
as §1
For orientation: Cellular ATP, detected with luciferase, serves as a proxy for viable cell number.

Inconclusive results are not listed. The source made the active and inactive calls.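 Rule for the calls: active = every repeat test active, with falling signal and half-maximal dose at most ten times the top dose; inconclusive = repeat tests disagree, or a weak flat or poor fit; inactive = all tests inactive, including signal shifting the wrong way.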

For orientation: AC50 means the midpoint of the concentration-response curve, whichever way the signal moves.

As for `Cc1onc(-c2ccccc2)c1C(=O)Nc1sc2c(c1C#N)CCC(C)C2` (stereo not drawn), in assay [1], the AC50 is 6.9 µM.

As for `CCN1C(=O)/C(=C\N2CCN(c3cccc(Cl)c3)CC2)SC1=S`, the half-maximal activity concentration (AC50) in assay [1] is 11.8 µM.

With `Nc1cc(Cl)ccc1Oc1ccc2ccccc2c1`, the concentration at half-maximal activity (AC50) in assay [1] is 9.73 µM.

As for `O=C(c1ccccc1)c1coc2ccc(O)c(Br)c12`, the activity change, negative = cytotoxic in assay [2] was 1.2% (inactive).

Regarding `C/C(=N\NC(=O)c1cc(-c2cccc([N+](=O)[O-])c2)n[nH]1)c1ccccc1O`, the AC50 in assay [1] was 3.52 µM.

On to `CC(=O)c1cccc(NS(=O)(=O)c2cc(-c3cnc(C4CC4)o3)ccc2C)c1`, for which, in assay [1], the AC50 is 2.67 µM.

For `CC(C)(C)c1ccc2c(c1)OC(C(=O)NN=Cc1ccc[nH]1)CO2` (mixture of isomers), the concentration at half-maximal activity (AC50) in assay [1] was 19.6 µM.

As to `CN(c1ccccc1)S(=O)(=O)c1ccc(-c2ccccc2)cc1`, the AC50 in assay [1] is 14.4 µM.

For the compound `COC(=O)c1c(NC(=O)c2ccccc2)sc2c1CC(C)(C)OC2`, the concentration at half-maximal activity (AC50) in assay [1] was 13.4 µM.

`CCCCCCc1cc2cc(S(=O)(=O)c3ccc(Cl)cc3)c(=O)oc2cc1O`: the AC50 in assay [1] is 0.965 µM.

Turning to `O=C1NC(=Nc2ccc(Cl)cc2)SC1Cc1cccc(Cl)c1Cl` (stereo not drawn), in assay [1], the concentration at half-maximal activity (AC50) is 14.5 µM.

Regarding `O=C(Nc1ccccc1N1CCCC1)c1cccc(-c2cc3ccccc3oc2=O)c1`, the half-maximal activity concentration (AC50) in assay [1] was 7.97 µM.

For `Cc1ccc2nc(NC(=O)c3cccc(-c4cc5ccccc5oc4=O)c3)sc2c1`, the AC50 in assay [1] is 1.85 µM.

(Values after PubChem BioAssay AID493196 (Broad Institute, 2011).)
